Read-outs that look alike come from different tables or passages of the source.

The text below walks through data of PMC2685098 (Nucleic Acids Research, 2009).

Assay [1] has as its target T1, AIRE-PHD1 Glu298Ala (Homo sapiens, UniProt O43918, E298A).
T1 sequence (O43918 293-354 E298A): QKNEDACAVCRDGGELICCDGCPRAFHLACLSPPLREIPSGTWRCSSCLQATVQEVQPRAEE
The experiment in a line: Isothermal titration calorimetry. The assay is classed as binding. Particulars: AIRE-PHD1 Glu298Ala mutant, ITC 23°C, pH 7.2. The method in brief: (§1)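 Recombinant AIRE-PHD1 (Gln293–Glu354) point mutants, made by overlap-extension PCR and mass-verified by MALDI, at 40–85 μM in 20 mM phosphate, 150 mM NaCl, 2 mM β-mercaptoethanol, 50 μM ZnCl2, pH 7.2. Synthetic H3 1–10 peptides (0.54–2.5 mM) were injected 28–57 times at 15 min spacing, 23°C, stirring 307 rpm. Heats were corrected for dilution and fitted to a one-site model by nonlinear least squares. Run in duplicate.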
Background: Isothermal titration calorimetry measures the heat released or taken up as one component is titrated into another.

Assay [2] concerns the target T2, AIRE-PHD1 Asp304Ala (Homo sapiens, UniProt O43918, D304A).
T2 sequence (O43918 293-354 D304A): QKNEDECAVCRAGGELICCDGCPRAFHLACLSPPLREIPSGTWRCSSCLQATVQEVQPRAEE
The experiment in a line: Isothermal titration calorimetry. Particulars: AIRE-PHD1 Asp304Ala mutant, ITC 23°C, pH 7.2. The assay is classed as binding. The procedure, abridged: as §1

Assay [3] concerns the target T3, AIRE-PHD1 Glu307Ala (Homo sapiens, UniProt O43918, E307A).
T3 sequence (O43918 293-354 E307A): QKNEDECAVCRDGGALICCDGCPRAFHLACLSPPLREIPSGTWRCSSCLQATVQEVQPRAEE
In words: Isothermal titration calorimetry. The assay is classed as binding. Particulars: AIRE-PHD1 Glu307Ala mutant, ITC 23°C, pH 7.2. The procedure, abridged:
as §1

The target of assay [4] is T4, AIRE-PHD1 wild type (Homo sapiens, UniProt O43918).
T4 sequence (O43918 293-354): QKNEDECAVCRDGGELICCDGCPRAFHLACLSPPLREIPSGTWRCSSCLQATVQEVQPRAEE
The following applies: AIRE-PHD1 wt, ITC; previous experiments; ref [22]; cited from earlier work.

Assay [5] deals with T4, AIRE-PHD1 wild type. The experiment in a line: Isothermal titration calorimetry. Particulars: for ΔG / −TΔS: AIRE-PHD1 wt, ITC 23°C, pH 7.2, duplicate, ND = not detectable. The assay is classed as binding.
In assay [6] the target is T4, AIRE-PHD1 wild type. In words: Tryptophan fluorescence titration. The assay is classed as binding.
The test system of the next assay is GST-AIRE-PHD1. In words: Peptide pull-down / in vitro binding assays. Further details: species or system human. Particulars: in vitro: fluorescence titrations, ITC and peptide pull-down assays.
In assay [7] the target is first PHD finger of autoimmune regulator (AIRE-PHD1), wild type (human) (UniProt O43918). In words: other fluorescence titration.
For assay [8] the target is unchanged. The experiment in a line: ITC.
Assay [9] deals with T5, AIRE-PHD1 Glu298Ala (human, UniProt O43918 293-354, Glu298Ala).
T5 sequence (looked up): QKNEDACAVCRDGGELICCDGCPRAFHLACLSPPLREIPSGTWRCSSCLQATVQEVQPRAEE
In words: other fluorescence titration.

Assay [10] has as its target T6, AIRE-PHD1 Asp304Ala (human, UniProt O43918 293-354, Asp304Ala).
T6 sequence (looked up): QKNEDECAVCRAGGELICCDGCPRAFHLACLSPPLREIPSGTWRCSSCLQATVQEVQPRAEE
In words: other fluorescence titration.

In assay [11] the target is T7, AIRE-PHD1 Glu307Ala (human, UniProt O43918 293-354, Glu307Ala).
T7 sequence (looked up): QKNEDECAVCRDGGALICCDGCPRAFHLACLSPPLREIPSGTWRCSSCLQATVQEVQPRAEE
The experiment in a line: other fluorescence titration.

Assay [12] has as its target T5, AIRE-PHD1 Glu298Ala. The experiment in a line: ITC.
In assay [13] the target is T6, AIRE-PHD1 Asp304Ala. In words: ITC.
Assay [14] deals with T7, AIRE-PHD1 Glu307Ala. In words: ITC.
For assay [15], the target named is T8, first PHD finger of autoimmune regulator (AIRE-PHD1), wild type (human, UniProt O43918 293-354).
T8 sequence (looked up): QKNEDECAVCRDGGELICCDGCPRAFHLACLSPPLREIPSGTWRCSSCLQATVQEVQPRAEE
In words: other fluorescence titration.

The target of assay [16] is T8, first PHD finger of autoimmune …. In words: ITC.

As to `C[C@H](N)C(=O)N[C@@H](CCCNC(=N)N)C(=O)N[C@H](C(=O)N[C@@H](CCCCN)C(=O)N[C@@H](CCC(N)=O)C(=O)N[C@H](C(=O)N[C@@H](C)C(=O)N[C@@H](CCCNC(=N)N)C(=O)N[C@@H](CCCCN)C(=O)N[C@@H](CO)C(=O)O)[C@@H](C)O)[C@@H](C)O` [H3K4me0], the ΔG at AIRE-PHD1 Glu298Ala [1] is -24.7 ± 0.42 kJ/mol; at AIRE-PHD1 Asp304Ala [2] it was -21.8 ± 1.7 kJ/mol; at AIRE-PHD1 Glu307Ala [3], -24.7 ± 0.42 kJ/mol; at AIRE-PHD1 wild type [4], -29.7 ± 0.42 kJ/mol. Further, the ΔH was -30.1 ± 0.42 kJ/mol at AIRE-PHD1 Glu298Ala [1], -22.2 ± 1.7 kJ/mol on AIRE-PHD1 Asp304Ala [2], -28 ± 0.42 kJ/mol on AIRE-PHD1 Glu307Ala [3] and -38.9 ± 0.42 kJ/mol at AIRE-PHD1 wild type [4]. The “−TΔS” value was 5.44 ± 0.42 kJ/mol on AIRE-PHD1 Glu298Ala [1], 0.42 ± 1.7 kJ/mol at AIRE-PHD1 Asp304Ala [2], 2.9 ± 0.42 kJ/mol on AIRE-PHD1 Glu307Ala [3] and 9.2 ± 0.42 kJ/mol at AIRE-PHD1 wild type [4].
With `C[C@H](N)C(=O)N[C@@H](CCCNC(=N)N)C(=O)N[C@H](C(=O)N[C@@H](CCCCN)C(=O)N[C@@H](CCC(N)=O)C(=O)N[C@H](C(=O)N[C@@H](C)C(=O)N[C@@H](C)C(=O)N[C@@H](CCCCN)C(=O)N[C@@H](CO)C(=O)O)[C@@H](C)O)[C@@H](C)O` [H3R8AK4me0], on AIRE-PHD1 wild type [5], the ΔG was -24.3 ± 1.3 kJ/mol and the “−TΔS” value turned out to be 6.69 ± 1.3 kJ/mol.
For orientation: Kd means a measure of binding affinity in units of concentration. A lower Kd goes with higher affinity. Consider `C[C@H](N)C(=O)N[C@@H](CCCNC(=N)N)C(=O)N[C@H](C(=O)N[C@@H](CCCCN)C(=O)N[C@@H](CCC(N)=O)C(=O)N[C@H](C(=O)N[C@@H](C)C(=O)N[C@@H](CCCNC(=N)N)C(=O)N[C@@H](CCCCN)C(=O)N[C@@H](COP(=O)(O)O)C(=O)O)[C@@H](C)O)[C@@H](C)O` [H3S10Ph K4me0], for which the Kd on AIRE-PHD1 wild type [6] turned out to be 7.6 ± 1.2 µM. Further, on AIRE-PHD1 wild type [5], the Kd was 24.7 ± 0.2 µM, the ΔG was -26.4 ± 0.42 kJ/mol and the “−TΔS” value was determined as 13.8 ± 0.42 kJ/mol.
For “H3R2me2asK4me0: H3 1-10 peptide, asymmetric di-methylation of R2”, the “AIRE-PHD1 binding (in words)” value with GST-AIRE-PHD1 is “strongly reduced AIRE-PHD1 binding”.
With “histone H3 peptide (1-10) mono-methylated at R2, H3R2me1K4me0”, the Kd in assay [7] was 248 µM. In assay [8], this molecule returned a Kd of 199 µM and a dH of -19.2 kJ/mol.
With “histone H3 peptide (1-10) phosphorylated at S10, H3S10PhK4me0”, the Kd worked out at 7.6 µM in assay [7] and 24.7 µM in assay [8].
Turning to ARTKQTARKS [non-modified histone H3 tail peptide H3K4me0 (residues 1-10)], the Kd is 28.1 ± 2.1 µM in the assay with AIRE-PHD1 Glu298Ala [9]; 80 µM with AIRE-PHD1 Asp304Ala [10]; 19 ± 2.4 µM in the assay with AIRE-PHD1 Glu307Ala [11]; 43.4 ± 0.5 µM in the assay with AIRE-PHD1 Glu298Ala [12]; 123 ± 6.7 µM with AIRE-PHD1 Asp304Ala [13]; 40.6 ± 0.5 µM in the assay with AIRE-PHD1 Glu307Ala [14]. Further, the dH with AIRE-PHD1 Glu298Ala [12] is -30.1 ± 0.418 kJ/mol; with AIRE-PHD1 Asp304Ala [13], -22.2 ± 1.67 kJ/mol; in the assay with AIRE-PHD1 Glu307Ala [14] it was -28 ± 0.418 kJ/mol.
For the molecule ARTKQTAAKS [mutant histone H3 peptide (1-10) H3R8AK4me0], the Kd in assay [15] was 52.8 ± 4.9 µM. In [16], this molecule yielded a Kd of 55.9 µM and a dH of -30.5 ± 1.26 kJ/mol.
